In ChEMBL document CHEMBL2331246, “Synthesis and biological evaluation of substituted 2-benzoylpyridine thiosemicarbazones: novel structure-activity relationships underpinning their anti-proliferative and chelation efficacy” (Bioorg Med Chem Lett, 2013):

Tests used:
SK-N-MC [1] = assay: Antiproliferative activity against human SK-N-MC cells measured after 72 hrs at 37 degC by MTT assay; assay type: functional, cell-based
In short: (§1)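 Cells seeded and left to attach 24 h, then exposed to control medium or chelator for 72 h at 37 °C; proliferation read by MTT assay.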

MRC5 = assay: Antiproliferative activity against human MRC5 cells measured after 72 hrs at 37 degC by MTT assay; assay type: functional, cell-based; details: MRC5, 72 h; in short: as §1
SK-N-MC [2] = assay: Induction of cellular iron mobility in human SK-N-MC cells assessed as iron release at 25 uM for 3 hrs at 37 degC; assay type: functional
In short: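 Cells prelabeled with 59Fe-transferrin (0.75 µM) 3 h at 37 °C, washed four times with ice-cold PBS, then given control medium or chelator (25 µM) 3 h at 37 °C; released 59Fe expressed as % of intracellular 59Fe. Mean ± SD, three experiments, triplicate determinations.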

SK-N-MC [3] = assay: Inhibition of cellular iron uptake in human SK-N-MC cells assessed as iron uptake at 25 uM for 3 hrs at 37 degC relative to control; assay type: functional; set-up: scale not given: the % may be the effect or the level left
In short: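 59Fe-transferrin (0.75 µM) given to cells 3 h at 37 °C with or without chelator (25 µM); washed four times on ice, internalized 59Fe measured and expressed as % of control. Mean ± SD of three experiments with three determinations each.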

Structure (SMILES) | IC50 (SK-N-MC [1]) [µM] | IC50 (MRC5) [µM] | Activity (SK-N-MC [2]) [%] | Activity (SK-N-MC [3]) [%]
Cc1cccc(/C(=N\NC(N)=S)c2ccccc2)n1 | > 6.25 | > 6.25 | 9 | 14
CNC(=S)N/N=C(/c1ccccc1)c1cccc(C)n1 | 5.32 | > 6.25 | 9 | 14
C=CCNC(=S)N/N=C(/c1ccccc1)c1cccc(C)n1 | > 6.25 | > 6.25 | 9 | 14
Cc1cccc(/C(=N\NC(=S)N(C)C)c2ccccc2)n1 | 0.009 | 0.021 | 9 | 14
Cc1cccc(/C(=N\NC(=S)Nc2ccccc2)c2ccccc2)n1 | 2.8 | > 6.25 | 9 | 58
COc1ccc(/C(=N/NC(N)=S)c2cccc(C)n2)cc1 | > 6.25 | > 6.25 | 15 | 14
CNC(=S)N/N=C(/c1ccc(OC)cc1)c1cccc(C)n1 | > 6.25 | > 6.25 | 42 | 22
C=CCNC(=S)N/N=C(/c1ccc(OC)cc1)c1cccc(C)n1 | > 6.25 | > 6.25 | 15 | 14
COc1ccc(/C(=N/NC(=S)N(C)C)c2cccc(C)n2)cc1 | 2.2 | > 6.25 | 15 | 14
COc1ccc(/C(=N/NC(=S)Nc2ccccc2)c2cccc(C)n2)cc1 | 1.75 | 3.81 | 15 | 58
CN(C)C(=S)NN=C(c1ccccn1)c1ccccn1 | – | – | – | 5
CC(=O)N(O)CCCCCNC(=O)CCC(=O)N(O)CCCCCNC(=O)CCC(=O)N(O)CCCCCN [DEFEROXAMINE] | 21.6 | – | – | 80

Further lines, with some results ahead:

IC50 (SK-N-MC [1]) [µM] | Structure (SMILES) | IC50 (MRC5) [µM] | Activity (SK-N-MC [2]) [%] | Activity (SK-N-MC [3]) [%]
0.88 | CCNC(=S)N/N=C(/c1ccccc1)c1cccc(C)n1 | > 6.25 | 9 | 14
> 6.25 | COc1ccc(/C(=N/NC(N)=S)c2cccc(C)n2)cc1OC | > 6.25 | 21 | 14
> 6.25 | CNC(=S)N/N=C(/c1ccc(OC)c(OC)c1)c1cccc(C)n1 | > 6.25 | 21 | 14
> 6.25 | CCNC(=S)N/N=C(/c1ccc(OC)c(OC)c1)c1cccc(C)n1 | > 6.25 | 21 | 14
> 6.25 | C=CCNC(=S)N/N=C(/c1ccc(OC)c(OC)c1)c1cccc(C)n1 | > 6.25 | 21 | 14
2.48 | COc1ccc(/C(=N/NC(=S)N(C)C)c2cccc(C)n2)cc1OC | > 6.25 | 41 | 14
0.62 | COc1ccc(/C(=N/NC(=S)Nc2ccccc2)c2cccc(C)n2)cc1OC | 2.11 | 21 | 58
> 6.25 | CCNC(=S)N/N=C(/c1ccc(OC)cc1)c1cccc(C)n1 | > 6.25 | 15 | 14
